# ChEMBL document CHEMBL5214897, “Modular Design of Membrane-Active Antibiotics: From Macromolecular Antimicrobials to Small Scorpionlike Peptidomimetics” (J Med Chem, 2021)
# Activity calls are given as the source filed them. No cut-off for these calls is given here.
# Columns and labels:
# Escherichia coli = assay: Antibacterial activity against Escherichia coli assessed as bacterial growth inhibition incubated for 16 hrs by microplate reader assay; assay type: functional
# Outline: (§1)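 Strains E. coli ATCC 25922, K. pneumoniae ATCC 13383, P. aeruginosa ATCC 27853 grown in TSB at 37 °C for 16 h with shaking, subcultured 6 h to mid-log.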
# Staphylococcus aureus [1] = assay: Antibacterial activity against methicillin-resistant Staphylococcus aureus assessed as bacterial growth inhibition incubated for 16 hrs by microplate reader assay; assay type: functional
# Outline: (§2)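 Strains grown in TSB at 37 °C for 16 h with shaking, subcultured 6 h to mid-log. 10^6 CFU/mL bacteria mixed 1:1 with compound over 0.75 to 25 μg/mL. Incubated at 37 °C for 16 h; MIC read on a microplate reader.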
# [2] = Hemolytic activity in human RBC assessed as hemolysis incubated for 1 hr by microplate reader assay; assay type: toxicity, cell-based, Erythrocyte; conditions: human red blood cells (erythrocytes)
# Outline: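 Fresh human erythrocytes washed in 1× PBS (700 g, 10 min), made to 5% suspension, mixed 1:1 with compound (250 to 1.95 µg/mL), 37 °C for 1 h. After centrifugation, supernatant diluted in PBS and A540 read; 2% Triton-100 = 100%, PBS = 0%; HC50 derived from % hemolysis.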
# Klebsiella pneumoniae = assay: Antibacterial activity against Klebsiella pneumoniae assessed as bacterial growth inhibition incubated for 16 hrs by microplate reader assay; assay type: functional; outline: as §1
# [3] = Therapeutic index, ratio of HC50 for Hemolytic activity in human RBC to MIC for Antibacterial activity against methicillin-resistant Staphylococcus aureus; assay type: toxicity
# [4] = test system: Staphylococcus epidermidis; assay: Antibacterial activity against methicillin-resistant Staphylococcus epidermidis assessed as bacterial growth inhibition incubated for 16 hrs by microplate reader assay; assay type: functional; outline: as §2
# Enterococcus faecalis = assay: Antibacterial activity against vancomycin-resistant Enterococcus faecalis assessed as bacterial growth inhibition incubated for 16 hrs by microplate reader assay; assay type: functional; outline: as §2
# Pseudomonas aeruginosa = assay: Antibacterial activity against Pseudomonas aeruginosa assessed as bacterial growth inhibition incubated for 16 hrs by microplate reader assay; assay type: functional; outline: as §1
# [5] = Toxicity in ICR mouse infected with methicillin-resistant Staphylococcus aureus assessed as histopathological abnormalities in liver at […],sc measured after 48 hrs by H and E staining based assay; assay type: organism-based; conditions: in vivo
# Outline: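 MRSA abscess model in female ICR mice: 100 μL compound in PBS (0.5 or 5 mg/mL) injected subcutaneously at the infection site 30 min after inoculation. Major organs harvested and examined by H&E staining for systemic toxicity.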
# Staphylococcus aureus [6] = assay: Antibacterial activity in ICR mouse infected with methicillin-resistant Staphylococcus aureus assessed as reduction in skin inflammatory cells at 5 mg/ml,sc measured after 48 hrs by H and E staining based analysis; assay type: functional, organism-based
# Outline: (§3)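 Female ICR mice (16–20 g), anaesthetised and dorsum shaved. Subcutaneous abscess made with 100 μL MRSA at 1×10^8 CFU/mL. After 30 min, 100 μL of compound in sterile PBS (0.5 or 5 mg/mL) injected into the infection site; PBS controls. At 48 h: skin imaged, abscess bacteria plate-counted, H&E histology, IL-6 and TNF-α measured in skin homogenate by ELISA.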
# Staphylococcus aureus [7] = assay: Antibacterial activity in ICR mouse infected with methicillin-resistant Staphylococcus aureus assessed as reduction in microbial burden at 5 mg/ml,sc measured after 48 hrs; assay type: functional; set-up: scale not given: the % may be the effect or the level left; outline: as §3
# Staphylococcus aureus [8] = assay: Antibacterial activity in ICR mouse infected with methicillin-resistant Staphylococcus aureus assessed as presence of erythema at 5 mg/ml,sc measured after 48 hrs; assay type: functional, organism-based; outline: as §3
# Staphylococcus aureus [9] = assay: Antibacterial activity in ICR mouse infected with methicillin-resistant Staphylococcus aureus assessed as reduction in colony growth at 5 mg/ml,sc measured after 48 hrs; assay type: functional; outline: as §3
# Staphylococcus aureus [10] = assay: Antibacterial activity in ICR mouse infected with methicillin-resistant Staphylococcus aureus assessed as reduction in IL-6 level at 5 mg/ml,sc measured after 48 hrs by ELISA assay; assay type: functional, organism-based; outline: as §3
# Staphylococcus aureus [11] = assay: Antibacterial activity in ICR mouse infected with methicillin-resistant Staphylococcus aureus assessed as reduction in TNF-alpha level at 5 mg/ml,sc measured after 48 hrs by ELISA assay; assay type: functional, organism-based; outline: as §3
structure (smiles),measurement,setting,value
CCCCCCCC(=O)NCCNC(=O)c1cc(NC(=O)CN(C[C@@H](N)CCCCN)C(=O)c2cccc(Cl)c2)cc(NC(=O)CN(C[C@@H](N)CCCCN)C(=O)c2cccc(Cl)c2)c1,MIC,Escherichia coli,> 25 µg/mL
same,MIC,Staphylococcus aureus [1],> 25 µg/mL
same,HC50 at 1 h,[2],> 250 µg/mL
CCCCCCCCNC(=O)c1cc(NC(=O)CN(C[C@@H](N)CCCCN)C(=O)CC23CC4CC(CC(C4)C2)C3)cc(NC(=O)CN(C[C@@H](N)CCCCN)C(=O)CC23CC4CC(CC(C4)C2)C3)c1,MIC,Klebsiella pneumoniae,9 µg/mL
same,selectivity ratio,[3],62.5
same,MIC,[4],4.5 µg/mL
same,MIC,Enterococcus faecalis,4.5 µg/mL
same,MIC,Escherichia coli,9 µg/mL
same,MIC,Staphylococcus aureus [1],2 µg/mL
same,MIC,Pseudomonas aeruginosa,19 µg/mL
same,HC50 at 1 h,[2],125 µg/mL
CCCCCCCC(=O)NCCNC(=O)c1cc(NC(=O)CN(C[C@@H](N)CCCCN)C(=O)Cc2cccc3ccccc23)cc(NC(=O)CN(C[C@@H](N)CCCCN)C(=O)Cc2cccc3ccccc23)c1,MIC,Klebsiella pneumoniae,4.5 µg/mL
same,selectivity ratio,[3],> 27.8
same,MIC,[4],9 µg/mL
same,MIC,Enterococcus faecalis,> 25 µg/mL
same,MIC,Escherichia coli,4.5 µg/mL
same,MIC,Staphylococcus aureus [1],9 µg/mL
same,MIC,Pseudomonas aeruginosa,> 25 µg/mL
same,HC50 at 1 h,[2],> 250 µg/mL
CCCCCCCC(=O)NCCNC(=O)c1cc(NC(=O)CN(C[C@@H](N)CCCCN)C(=O)CC23CC4CC(CC(C4)C2)C3)cc(NC(=O)CN(C[C@@H](N)CCCCN)C(=O)CC23CC4CC(CC(C4)C2)C3)c1,MIC,Klebsiella pneumoniae,4.5 µg/mL
same,selectivity ratio,[3],> 125
same,MIC,[4],2 µg/mL
same,MIC,Enterococcus faecalis,4.5 µg/mL
same,MIC,Escherichia coli,4.5 µg/mL
same,MIC,Staphylococcus aureus [1],2 µg/mL
same,MIC,Pseudomonas aeruginosa,4.5 µg/mL
same,HC50 at 1 h,[2],> 250 µg/mL
CCCCCCCC(=O)NCCNC(=O)c1cc(NC(=O)CN(C[C@@H](N)CCCCN)C(=O)CCCCC)cc(NC(=O)CN(C[C@@H](N)CCCCN)C(=O)CCCCC)c1,MIC,Escherichia coli,> 25 µg/mL
same,MIC,Staphylococcus aureus [1],> 25 µg/mL
same,HC50 at 1 h,[2],> 250 µg/mL
CCCCCCCCCCCC(=O)NCCNC(=O)c1cc(NC(=O)CN(C[C@@H](N)CCCCN)C(=O)CC23CC4CC(CC(C4)C2)C3)cc(NC(=O)CN(C[C@@H](N)CCCCN)C(=O)CC23CC4CC(CC(C4)C2)C3)c1,MIC,Klebsiella pneumoniae,> 25 µg/mL
same,selectivity ratio,[3],55.5
same,MIC,[4],4.5 µg/mL
same,MIC,Enterococcus faecalis,4.5 µg/mL
same,MIC,Escherichia coli,> 25 µg/mL
same,MIC,Staphylococcus aureus [1],4.5 µg/mL
same,MIC,Pseudomonas aeruginosa,> 25 µg/mL
same,HC50 at 1 h,[2],250 µg/mL
CCCCCCCC(=O)NCCNC(=O)c1cc(NC(=O)CN(C[C@@H](N)CCCCN)C(=O)CCCCCCC)cc(NC(=O)CN(C[C@@H](N)CCCCN)C(=O)CCCCCCC)c1,MIC,Klebsiella pneumoniae,> 25 µg/mL
same,selectivity ratio,[3],> 55.5
same,MIC,[4],4.5 µg/mL
same,MIC,Enterococcus faecalis,4.5 µg/mL
same,MIC,Escherichia coli,4.5 µg/mL
same,MIC,Staphylococcus aureus [1],4.5 µg/mL
same,MIC,Pseudomonas aeruginosa,4.5 µg/mL
same,HC50 at 1 h,[2],> 250 µg/mL
CCCCCCCCCCCC(=O)NCCNC(=O)c1cc(NC(=O)CN(C[C@@H](N)CCCCN)C(=O)CCCCCCC)cc(NC(=O)CN(C[C@@H](N)CCCCN)C(=O)CCCCCCC)c1,MIC,Klebsiella pneumoniae,> 25 µg/mL
same,selectivity ratio,[3],> 55.5
same,MIC,[4],9 µg/mL
same,MIC,Enterococcus faecalis,> 25 µg/mL
same,MIC,Escherichia coli,> 25 µg/mL
same,MIC,Staphylococcus aureus [1],4.5 µg/mL
same,MIC,Pseudomonas aeruginosa,> 25 µg/mL
same,HC50 at 1 h,[2],> 250 µg/mL
O=C(O)c1cn(C2CC2)c2cc(N3CCNCC3)c(F)cc2c1=O [CIPROFLOXACIN],MIC,Klebsiella pneumoniae,0.9 µg/mL
same,Activity,[5],Toxic
same,Activity,Staphylococcus aureus [6],Active
same,Activity,Staphylococcus aureus [7],81.1%
same,MIC,[4],0.45 µg/mL
same,MIC,Enterococcus faecalis,0.9 µg/mL
same,Activity,Staphylococcus aureus [8],Active
same,MIC,Staphylococcus aureus [1],0.24 µg/mL
same,Activity,Staphylococcus aureus [9],0.7 log10CFU/ml
same,MIC,Pseudomonas aeruginosa,0.45 µg/mL
same,Activity,Staphylococcus aureus [10],Active
same,Activity,Staphylococcus aureus [11],Active
CCCCCCCCCC(=O)NCCNC(=O)c1cc(NC(=O)CN(C[C@@H](N)CCCCN)C(=O)CC23CC4CC(CC(C4)C2)C3)cc(NC(=O)CN(C[C@@H](N)CCCCN)C(=O)CC23CC4CC(CC(C4)C2)C3)c1,MIC,Klebsiella pneumoniae,4.5 µg/mL
same,selectivity ratio,[3],> 250
same,MIC,[4],2 µg/mL
same,MIC,Enterococcus faecalis,4.5 µg/mL
same,MIC,Escherichia coli,19 µg/mL
same,MIC,Staphylococcus aureus [1],1 µg/mL
same,MIC,Pseudomonas aeruginosa,2 µg/mL
same,HC50 at 1 h,[2],> 250 µg/mL
CCCCCCCC(=O)NCCNC(=O)c1cc(NC(=O)CN(C[C@@H](N)CCCCN)C(=O)c2ccc(-c3ccccc3)cc2)cc(NC(=O)CN(C[C@@H](N)CCCCN)C(=O)c2ccc(-c3ccccc3)cc2)c1,MIC,Klebsiella pneumoniae,> 25 µg/mL
same,selectivity ratio,[3],> 55.5
same,MIC,[4],4.5 µg/mL
same,MIC,Enterococcus faecalis,4.5 µg/mL
same,MIC,Escherichia coli,9 µg/mL
same,MIC,Staphylococcus aureus [1],4.5 µg/mL
same,MIC,Pseudomonas aeruginosa,4.5 µg/mL
same,HC50 at 1 h,[2],> 250 µg/mL
CCCCCCNC(=O)c1cc(NC(=O)CN(C[C@@H](N)CCCCN)C(=O)CC23CC4CC(CC(C4)C2)C3)cc(NC(=O)CN(C[C@@H](N)CCCCN)C(=O)CC23CC4CC(CC(C4)C2)C3)c1,MIC,Klebsiella pneumoniae,9 µg/mL
same,selectivity ratio,[3],62.5
same,MIC,[4],2 µg/mL
same,MIC,Enterococcus faecalis,2 µg/mL
same,MIC,Escherichia coli,9 µg/mL
same,MIC,Staphylococcus aureus [1],2 µg/mL
same,MIC,Pseudomonas aeruginosa,4.5 µg/mL
same,HC50 at 1 h,[2],125 µg/mL
CCCCCCCCCCNC(=O)c1cc(NC(=O)CN(C[C@@H](N)CCCCN)C(=O)CC23CC4CC(CC(C4)C2)C3)cc(NC(=O)CN(C[C@@H](N)CCCCN)C(=O)CC23CC4CC(CC(C4)C2)C3)c1,MIC,Klebsiella pneumoniae,> 25 µg/mL
same,selectivity ratio,[3],62.5
same,MIC,[4],9 µg/mL
same,MIC,Enterococcus faecalis,2 µg/mL
same,MIC,Escherichia coli,> 25 µg/mL
same,MIC,Staphylococcus aureus [1],2 µg/mL
same,MIC,Pseudomonas aeruginosa,> 25 µg/mL
same,HC50 at 1 h,[2],125 µg/mL
CCCCCCCC(=O)NCCNC(=O)c1cc(NC(=O)CN(C[C@@H](N)CCCCN)C(=O)c2ccc(Cl)cc2)cc(NC(=O)CN(C[C@@H](N)CCCCN)C(=O)c2ccc(Cl)cc2)c1,MIC,Escherichia coli,> 25 µg/mL
same,MIC,Staphylococcus aureus [1],> 25 µg/mL
same,HC50 at 1 h,[2],> 250 µg/mL
CCCCCCCCCCCC(=O)NCCNC(=O)c1cc(NC(=O)CNC[C@@H](N)CCCCN)cc(NC(=O)CNC[C@@H](N)CCCCN)c1,MIC,Escherichia coli,> 25 µg/mL
same,MIC,Staphylococcus aureus [1],> 25 µg/mL
same,HC50 at 1 h,[2],> 250 µg/mL
